According to ChEMBL document CHEMBL1287645, “Synthesis and anti-prion activity evaluation of aminoquinoline analogues” (Eur J Med Chem, 2010):
The source made the active and inactive calls. No cut-off for these calls is given here.

Tests used:
[1] = molecular target: Major prion protein (Mesocricetus auratus) (UniProt P04273); experiment: Inhibition of Syrian hamster prion protein (109-149) aggregation assessed as compound concentration required to inhibit 50% aggregation by spectrofluorimetric analysis
In short: (§1)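 Synthetic hamster PrP 109–149 peptide was solubilized in 50 mM MES pH 5.0 with 6 M urea and 10 mM SDS, where it stays unfolded. It was diluted at least 100-fold to 0.5 µM in 50 mM MES pH 5.0 containing increasing compound concentrations. Light scattering (450 nm excitation/emission) was followed over time. Maximum scattering was normalized to the no-compound control (100% aggregation) and to the peptide in 6 M urea (0%). Values are means of three independent measurements.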

[2] = molecular target: Major prion protein (Mesocricetus auratus) (UniProt P04273); experiment: Reduction of thioflavin T binding to Syrian hamster prion protein (109-149) at 10 uM after 10 mins by fluorescence assay
In short: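 Peptide at 1.0 µM was incubated with compound at 10 µM in pH 5.0 buffer. After 10 min, thioflavin T was added to 20 µM final. Emission was recorded from 470–520 nm with excitation at 450 nm. The integrated spectral area was corrected for probe emission without peptide. Values are means of three experiments.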

[3] = molecular target: Major prion protein (Mesocricetus auratus) (UniProt P04273); experiment: Inhibition of Syrian hamster prion protein (109-149) aggregation assessed as changes in light scattering at 0.2 uM by spectrofluorimetric analysis relative to control; in short: as §1
[4] = molecular target: Major prion protein (Mesocricetus auratus) (UniProt P04273); experiment: Inhibition of Syrian hamster prion protein (109-149) aggregation assessed as changes in light scattering at 1 uM by spectrofluorimetric analysis relative to control; in short: as §1
[5] = molecular target: Major prion protein (Mesocricetus auratus) (UniProt P04273); experiment: Inhibition of Syrian hamster prion protein (109-149) aggregation assessed as changes in light scattering at 0.1 uM by spectrofluorimetric analysis relative to control; in short: as §1

Chain of Major prion protein (Mesocricetus auratus) (P04273 whole entry): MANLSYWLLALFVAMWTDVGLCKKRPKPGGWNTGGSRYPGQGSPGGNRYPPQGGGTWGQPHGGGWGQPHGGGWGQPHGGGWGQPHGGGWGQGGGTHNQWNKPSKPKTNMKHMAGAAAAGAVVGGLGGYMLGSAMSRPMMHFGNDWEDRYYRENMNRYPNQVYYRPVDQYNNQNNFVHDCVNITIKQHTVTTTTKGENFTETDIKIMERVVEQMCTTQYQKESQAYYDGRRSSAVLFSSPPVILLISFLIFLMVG

Row | Structure (SMILES) | C50 [1] | Activity [2] | inhibition [3] | inhibition [4] | inhibition [5]
1 | Nc1ccnc2cc(Cl)ccc12 | 0.2 µM | Active | 50% | 8.4% | 50%
2 | NCCNc1ccnc2cc(Cl)ccc12 | 0.1 µM | Active | 50% | 7.9% | 50%
3 | OCCNc1ccnc2cc(Cl)ccc12 | > 1 µM | Active | – | 97% | –
4 | CN(C)CCNc1ccnc2cc(Cl)ccc12 | > 1 µM | – | – | 82% | –
5 | CNc1ccnc2cc(Cl)ccc12 | > 0.9 µM | Active | – | 38.6% | –
6 | CCN(CC)CCNc1ccnc2cc(SC(F)(F)F)ccc12 | > 1 µM | – | – | 54% | –
7 | Clc1ccc2c(NC3CCCC3)ccnc2c1 | > 1 µM | Active | – | – | –
